# Bioassay records: PubChem BioAssay, several laboratories
# ZTA DNA inh: ZTA (EBV) inhibition in EBNA-1 counter-screen | ZTA-DNA binding, fluorescence polarization | inhibition, % at 11 µM | 320,000 tested, 0.15% active | AID 2234; in the data active means inhibition above about 33%
# GPR7 antagonist: human neuropeptides B/W receptor 1 antagonism | 290,000 tested, 1.1% active | AID 1861 | P48145 | inhibition, % at 4.4 µM | GPR7-expressing cells, fluorescence antagonist assay; in the data active means inhibition above about 16%, passing the limit was not always enough;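 further: cells stimulated with the agonist NPW; 0% = agonist with vehicle and 100% = vehicle without agonist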
# Target sequence (P48145 whole entry, looked up): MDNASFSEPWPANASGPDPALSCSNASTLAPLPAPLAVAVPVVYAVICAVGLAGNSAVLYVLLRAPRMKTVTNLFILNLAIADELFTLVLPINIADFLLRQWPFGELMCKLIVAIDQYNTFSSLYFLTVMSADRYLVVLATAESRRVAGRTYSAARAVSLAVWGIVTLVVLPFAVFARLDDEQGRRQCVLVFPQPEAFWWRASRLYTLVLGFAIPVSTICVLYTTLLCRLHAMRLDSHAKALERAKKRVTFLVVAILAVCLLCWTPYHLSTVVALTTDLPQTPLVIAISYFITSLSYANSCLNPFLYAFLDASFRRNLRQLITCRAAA
# EBV gp42 inh: inhibitors of Epstein-Barr virus glycoprotein 42 | Q1HVG2 | Fluorescence polarization binding assay, mP read-out | 220,000 tested, 0.42% active | inhibition, % (tested at 21.74 µM); in the data active means inhibition above about 50%
# Target sequence (Q1HVG2 whole entry, looked up): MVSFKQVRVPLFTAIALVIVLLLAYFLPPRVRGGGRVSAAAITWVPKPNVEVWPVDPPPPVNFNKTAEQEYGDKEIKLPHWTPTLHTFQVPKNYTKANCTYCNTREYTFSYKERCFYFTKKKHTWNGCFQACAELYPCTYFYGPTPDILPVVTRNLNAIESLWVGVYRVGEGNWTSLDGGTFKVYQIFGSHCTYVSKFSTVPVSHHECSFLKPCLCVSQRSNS
# HCV NS3 hel inh: blocks Hepatitis C virus NS3 helicase unwinding; NS3 helicase DNA unwinding, Cy5 molecular beacon fluorescence; inhibition, % at 10.9 µM; 290,000 tested, 0.56% active; AID 1800;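 active means inhibition above the mean of all tested compounds plus 3 SD, set per campaign, cut at about 35% in these data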;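 further: 0% = DMSO wells and 100% = thioflavine S control wells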
#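 Control set: DMSO versus 110 µM thioflavine S; Material: NS3 helicase fragment of HCV; Measured by: Cy5 fluorescence at 0 and 60 min, beacon hairpin quenching; Read-out basis: percent inhibition from t60/t0 fluorescence ratio; Times: reaction time 60 min, 25 °C; Repeats: single replicate; Compound dosing: single dose, 10.9 µM nominal final, DMSO 0.8% final.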
# EBNA-1 inhibitor: blocks EBNA-1 binding to DNA | inhibition, % at 14.8 µM | 300,000 tested, 0.34% active | EBNA-1 DNA binding, fluorescence polarization; in the data active means inhibition above about 28%
# HCV core dimer: HCV core protein dimerization inhibition | inhibition, % at 5 µM | 300,000 tested, 0.33% active | TR-FRET GST/Flag-core106 dimerization, 1536-well;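 active means inhibition above the mean of all tested compounds plus 3 SD, set per screening campaign, cut at about 45% in these data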
#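 Test system: GST/Flag-tagged HCV core106 proteins; Medium: KF-containing HEPES buffer, pH 7.45, DTT, CHAPS, BSA; Times: compound-protein-antibody incubation 4 h at 22.5 °C; Detection: TR-FRET 671 and 617 nm emission; Benchmarks: wells lacking GST-core106 and wells with excess unlabelled core106.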
# * = called active by the depositor; x = not tested or not shown; ! = repeats disagree. Most compounds without a hit are left out; they make up all but 2.3% or so of the library.
SMILES,ZTA DNA inh,GPR7 antagonist,EBV gp42 inh,HCV NS3 hel inh,EBNA-1 inhibitor,HCV core dimer
NC(=O)C1CCN(C(=O)C2CC(=O)N(c3ccc4c(c3)OCCO4)C2)CC1 (centres undefined),-7.3,x,x,x,x,x
O=C(CN1CCN(Cc2cccc(Cl)c2)C1=O)NCc1cccs1,-10.5,-13.2,11.0,3.0,-6.1,2.7
O=C1CCN2C=Nc3cccc4ccc1c2c34,-5.3,2.1,137.2*,4.5,-5.3,-7.2
COc1cc(OC)cc(C(=O)N[C@H](C(=O)OCC(=O)Nc2cccc(F)c2)C(C)C)c1,-2.0,21.3*,-1.3,-26.1,9.5,8.0
Cc1cc(NC(=O)CSCC(=O)Nc2ccc(C)c(C)c2)no1,16.1,x,x,x,x,x
Cc1ccc(-c2cc(-c3ccc(C)o3)nc(N)c2C#N)cc1,-17.1,3.6,4.3,11.6,0.0,60.4*
Cc1cc(OCCCCCNCCO)cc(C)c1Cl,-5.0,19.1*,5.2,-27.6,-5.4,-0.8
CCCCCn1c(N)c(-c2nc3ccccc3o2)c2c([N+](=O)[O-])nn(C)c(=O)c21,3.8,-9.4,69.1*,6.4,1.0,-8.2
O=C(C1CCC(Cn2c(=S)[nH]c3ccccc3c2=O)CC1)N1CCN(c2ccccc2)CC1 (centres undefined),12.9,-2.1,x,-13.7,-2.0,52.7*
Cn1cccc1CC(=O)N/N=C/c1cc([N+](=O)[O-])ccc1Cl,0.8,-1.5,-5.2,5.0,-10.9,48.1*
O=C1c2ccccc2NC(c2ccc(O)cc2)N1c1ccccc1 (centres undefined),11.6,-0.9,x,9.4,-7.1,1.4
Cc1ccc(-c2noc(CCC(=O)NCCCN3CCN(c4cccc(Cl)c4)CC3)n2)cc1,-5.5,19.0*,-8.2,-64.0,-14.7,-12.7
COc1cc(NC(=O)c2ccccc2)c(OC)cc1NC(=O)Cc1cccs1,-3.6,-8.0,-1.0,11.5,-8.3,66.5*
COc1ccc(-c2ccc(CCC(=O)O)n2Cc2ccco2)cc1,-0.5,5.1,5.8,17.8,2.5,-0.7
Cc1ccc(NC(=O)Cn2nc(C)c3ccccc3c2=O)cc1F,-15.3,18.6*,-25.1,-3.0,2.5,3.5
CCC(C)NC(=O)CSc1ccc(S(=O)(=O)N2CCN(Cc3ccccc3)CC2)cn1 (centres undefined),-1.2,x,x,x,x,x
O=C(Cn1c(=O)oc2ccccc21)Nc1cccc(Cl)c1,13.8,16.9,x,10.4,7.7,7.7
COc1cccc(OCc2cc(C(=O)N(C)C3CC(C)(C)NC(C)(C)C3)no2)c1,-10.3,-8.2,x,-10.2,-2.4,2.5
COc1ccc(C2=Nc3ccccc3OC2)cc1,-1.8,-3.7,9.8,1.0,-17.7,-1.3
O=S(=O)(c1cccc2cccnc12)n1cnc2ccccc21,1.6,12.4*,-4.0,-4.6,0.2,-3.7
O=C(/C=C\c1ccco1)c1ccc(NC(=O)c2ccco2)cc1,1.8,-8.2,22.7,22.3,-9.2,56.9*
CC1(C)CC(=O)C2=C(C1)N(Cc1ccccc1)C(=O)C2(NC(=O)C(C)(C)C)C(F)(F)F (centres undefined),-6.5,0.0,-16.5,2.7,2.4,3.2
Cc1cc(C)c(C#N)c(SCC(=O)N2CCN(Cc3ccccc3)CC2)n1,-26.6,-3.4,12.8,-5.0,-5.6,-3.0
CSc1ccccc1NC(=O)CN1CCN(Cc2ccccc2)CC1,-22.2,-6.1,-6.6,-5.1,0.8,-1.4
Cc1cc(=O)n2[nH]c(-c3ccc(C(C)(C)C)cc3)cc2n1,9.0,24.8*!,-0.6,-1.8,8.6,-2.0
SMILES,ZTA DNA inh,GPR7 antagonist,EBV gp42 inh,HCV NS3 hel inh,EBNA-1 inhibitor,HCV core dimer
COc1ccnc(Oc2ccc(C)cc2C)c1C#N,-21.4,-6.0,-0.5,-7.6,-0.2,-1.2
CCOC(=O)CN1N=C(c2ccc(Cl)cc2)CCC1=O,-0.1,8.1,x,10.4,-7.4,-4.7
CCn1c(SCC(=O)Nc2ccc3c(c2)oc2ccccc23)nnc1-c1ccc(N)cc1,11.2,5.0,-16.3,-2.0,-0.7,33.7
O=C1C(Cl)=C(Nc2ccc3cn[nH]c3c2)C(=O)c2ccccc21,-9.2,40.7*,-22.5,15.4,-17.2,-21.8
COc1ccc(COC(=O)c2cccc(S(=O)(=O)N3CCCC3)c2)cc1F,-16.2,-5.4,x,-6.0,6.7,1.8
COc1ccccc1NC(=O)c1c(Nc2ccccc2F)sc(C(=O)Nc2cccc(Cl)c2)c1N,3.1,10.3,-14.1,1.2,-1.1,21.0
COc1cccc(/C(O)=C/c2nc3ccc(C(=O)NCCc4ccc(Cl)cc4)cc3[nH]c2=O)c1,x,-10.8,106.9*,-2.8,x,x
CC1(C)Cc2c(sc3[nH]c(=S)n(Cc4ccco4)c(=O)c23)CO1,8.7,-14.7,7.4,19.9,12.5,0.7
Clc1ccc(OCc2nnc(-c3ccccc3Br)o2)c(Cl)c1,14.6,-7.8,90.6*,13.5,5.9,0.7
Cc1ccc(N(C(=O)CNC(=O)c2ccco2)C(C(=O)NC2CCCC2)c2ccncc2)cc1F (centres undefined),-12.5,-2.2,x,18.9,-2.8,-7.7
Cc1ccc2[nH]c(C)c(CCNC(=O)c3cc4cc([N+](=O)[O-])ccc4oc3=O)c2c1,-9.7,-6.5,-0.8,-6.4,3.0,50.1*
O=C(Nc1nncs1)c1ccc2c(c1)OCO2,-13.6,-9.1,x,5.8,-5.4,-10.6
COC(=O)CN1C(=O)N(c2ccccc2)C(N(O)C(=O)Nc2ccccc2)C1(C)C (centres undefined),1.8,-11.1,138.7*,1.3,2.6,-1.7
CCc1ccc(-c2csc(NC(=O)C3=COCCO3)n2)cc1,-8.2,x,x,x,x,x
CS(=O)(=O)NCCSc1nnnn1-c1ccccc1,15.4,18.3*,-24.1,16.1,5.5,-1.9
Cc1ccc(-n2cc(C(=O)c3ccc(F)cc3)nn2)cc1Cl,8.0,4.8,-15.4,-4.6,-6.5,69.6*
O=C1Nc2ccccc2/C1=C/c1cccnc1,12.9,2.7,-6.9,-1.1,0.1,-3.8
CCOC(=O)c1c(-c2ccccc2)oc2ccc(OCC)cc12,-9.2,-12.9,-2.6,-3.3,5.8,1.4
CSCCC(NC(=O)c1ccc(Br)cc1)C(=O)O (centres undefined),9.5,-2.3,-7.4,7.1,-9.0,-10.9
CC(=O)Nc1cccc(NC(=O)Cc2cccs2)c1,-5.1,-15.4,x,0.5,-2.2,23.1
CCCCCCCC[n+]1cccc2c3ccccc3ccc21,-6.0,67.2*,-28.3,-33.0,-14.7,2.9
Cc1cc(/C=C2\SC(=S)N(Cc3ccco3)C2=O)c(C)n1-c1ccccc1,-2.2,-2.4,55.5*,35.0,-11.0,23.4
